Data taken from ChEMBL document CHEMBL2062469, “1-(2-Mercaptobenzenesulfonyl)-3-hydroxyguanidines--novel potent antiproliferatives, synthesis and in vitro biological activity” (2012).

Assays:
Type in all cases: functional
[1] = test system: HOP-92; experiment: Cytostatic activity against human HOP92 cells
Method in brief: (§1)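 NCI-60 human tumor cell line screen run by the US National Cancer Institute under the NIH Developmental Therapeutics Program protocol. A single-dose prescreen at 10 µM came first. Selected compounds then went into the 5-dose assay. Cytostatic activity is reported as GI50 (µM).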

[2] = test system: SN12C; experiment: Cytostatic activity against human SN12C cells; method in brief: as §1
[3] = test system: SNB-19; experiment: Cytostatic activity against human SNB19 cells; method in brief: as §1
[4] = test system: SF-295; experiment: Cytostatic activity against human SF295 cells; method in brief: as §1
[5] = test system: HCT-15; experiment: Cytostatic activity against human HCT15 cells; method in brief: as §1
[6] = test system: NCI-H226; experiment: Cytostatic activity against human NCI-H226 cells; method in brief: as §1
[7] = test system: HT-29; experiment: Cytostatic activity against human HT-29 cells; method in brief: as §1
[8] = test system: PC-3; experiment: Cytostatic activity against human PC3 cells; method in brief: as §1
[9] = test system: K562; experiment: Cytostatic activity against human K562 cells; method in brief: as §1
[10] = test system: BT-549; experiment: Cytostatic activity against human BT549 cells; method in brief: as §1
[11] = test system: COLO 205; experiment: Cytostatic activity against human COLO205 cells; method in brief: as §1
[12] = Cytostatic activity against human […] cells; method in brief: as §1
[13] = test system: SK-MEL-28; experiment: Cytostatic activity against human SK-MEL-28 cells; method in brief: as §1
[14] = test system: A498; experiment: Cytostatic activity against human A498 cells; method in brief: as §1
[15] = test system: CCRF-CEM; experiment: Cytostatic activity against human CCRF-CEM cells; method in brief: as §1
[16] = test system: M14; experiment: Cytostatic activity against human M14 cells; method in brief: as §1
[17] = test system: UACC-257; experiment: Cytostatic activity against human UACC257 cells
Method in brief: (§2)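 Human tumour cell lines from the NCI-60 panel, tested at the US National Cancer Institute under the NIH Developmental Therapeutics Program protocol. A single-dose prescreen at 10 µM came first. Selected compounds then went to a 5-dose assay, which gave GI50 and TGI values in µM.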

[18] = test system: Hs-578T; experiment: Cytostatic activity against human Hs 578T cells; method in brief: as §1
[19] = test system: SF-268; experiment: Cytostatic activity against human SF268 cells; method in brief: as §1
[20] = test system: KM12; experiment: Cytostatic activity against human KM12 cells; method in brief: as §1
[21] = test system: ACHN; experiment: Cytostatic activity against human ACHN cells; method in brief: as §1
[22] = test system: OVCAR-4; experiment: Cytostatic activity against human OVCAR4 cells; method in brief: as §1
[23] = test system: HOP-62; experiment: Cytostatic activity against human HOP62 cells; method in brief: as §1
[24] = test system: T47D; experiment: Cytostatic activity against human T47D cells; method in brief: as §2
[25] = test system: LOX IMVI; experiment: Cytostatic activity against human LOXIMVI cells; method in brief: as §1
[26] = test system: UO-31; experiment: Cytostatic activity against human UO31 cells; method in brief: as §2
[27] = test system: NCI-H322M; experiment: Cytostatic activity against human NCI-H322M cells; method in brief: as §1
[28] = test system: MCF7; experiment: Cytostatic activity against human MCF7 cells; method in brief: as §1
[29] = test system: 786-0; experiment: Cytostatic activity against human 786-0 cells; method in brief: as §1
[30] = test system: MDA-MB-435; experiment: Cytostatic activity against human MDA-MB-435 cells; method in brief: as §1
[31] = test system: SNB-75; experiment: Cytostatic activity against human SNB75 cells; method in brief: as §2
[32] = test system: SK-MEL-2; experiment: Cytostatic activity against human SK-MEL-2 cells; method in brief: as §1
[33] = test system: MOLT-4; experiment: Cytostatic activity against human MOLT4 cells; method in brief: as §1
[34] = test system: OVCAR-5; experiment: Cytostatic activity against human OVCAR5 cells; method in brief: as §1
[35] = test system: RXF 393; experiment: Cytostatic activity against human RXF393 cells; method in brief: as §1
[36] = test system: U-251; experiment: Cytostatic activity against human U251 cells; method in brief: as §2
[37] = test system: OVCAR-3; experiment: Cytostatic activity against human OVCAR3 cells; method in brief: as §1
[38] = test system: Malme-3M; experiment: Cytostatic activity against human MALME-3M cells; method in brief: as §1
[39] = test system: NCI-H522; experiment: Cytostatic activity against human NCI-H522 cells; method in brief: as §1
[40] = test system: CAKI-1; experiment: Cytostatic activity against human Caki1 cells; method in brief: as §1
[41] = test system: SR; experiment: Cytostatic activity against human SR cells; method in brief: as §2
[42] = test system: EKVX; experiment: Cytostatic activity against human EKVX cells; method in brief: as §1
[43] = test system: SK-MEL-5; experiment: Cytostatic activity against human SK-MEL-5 cells; method in brief: as §1
[44] = test system: NCI-H460; experiment: Cytostatic activity against human NCI-H460 cells; method in brief: as §1
[45] = test system: SW-620; experiment: Cytostatic activity against human SW620 cells; method in brief: as §2
[46] = test system: HCC 2998; experiment: Cytostatic activity against human HCC2998 cells; method in brief: as §1
[47] = test system: HCT-116; experiment: Cytostatic activity against human HCT116 cells; method in brief: as §1
[48] = test system: SK-OV-3; experiment: Cytostatic activity against human SKOV3 cells; method in brief: as §1
[49] = test system: NCI-H23; experiment: Cytostatic activity against human NCI-H23 cells; method in brief: as §1
[50] = test system: OVCAR-8; experiment: Cytostatic activity against human OVCAR8 cells; method in brief: as §1
[51] = test system: NCI/ADR-RES; experiment: Cytostatic activity against human NCI-ADR-RES cells; method in brief: as §1
[52] = test system: SF-539; experiment: Cytostatic activity against human SF539 cells; method in brief: as §1
[53] = test system: MDA-MB-468; experiment: Cytostatic activity against human MDA-MB-468 cells; method in brief: as §1
[54] = test system: IGROV-1; experiment: Cytostatic activity against human IGROV1 cells; method in brief: as §1
[55] = test system: MDA-MB-231; experiment: Cytostatic activity against human MDA-MB-231/ATCC cells; method in brief: as §1
[56] = test system: DU-145; experiment: Cytostatic activity against human DU145 cells; method in brief: as §1
[57] = test system: UACC-62; experiment: Cytostatic activity against human UACC62 cells; method in brief: as §2

N=C(NO)NS(=O)(=O)c1cc(-c2nnc(-c3ccccc3)s2)c(Cl)cc1SCc1ccc2c(c1)OCO2
GI50 [1]: 1820 nM | TGI [1]: 5100 nM | GI50 [2]: 1620 nM | TGI [2]: 3450 nM | GI50 [3]: 1770 nM | TGI [3]: 3830 nM | GI50 [4]: 1630 nM | TGI [4]: 3550 nM | GI50 [5]: 2020 nM | TGI [5]: 4340 nM | GI50 [6]: 2010 nM | TGI [6]: 4020 nM | GI50 [7]: 1850 nM | TGI [7]: 3430 nM | GI50 [8]: 1850 nM | TGI [8]: 4130 nM | GI50 [9]: 1530 nM | TGI [9]: 3940 nM | GI50 [10]: 1960 nM | TGI [10]: 4000 nM | GI50 [11]: 1750 nM | TGI [11]: 3280 nM | GI50 [12]: 1760 nM | TGI [12]: 4520 nM | GI50 [13]: 1680 nM | TGI [13]: 3500 nM | GI50 [14]: 1980 nM | TGI [14]: 5520 nM | GI50 [15]: 1040 nM | TGI [15]: 3660 nM | GI50 [16]: 1740 nM | TGI [16]: 3470 nM | GI50 [17]: 1670 nM | TGI [17]: 3230 nM | GI50 [18]: 2410 nM | TGI [18]: 6610 nM | GI50 [19]: 1610 nM | TGI [19]: 3320 nM | GI50 [20]: 1640 nM | TGI [20]: 3030 nM | GI50 [21]: 1700 nM | TGI [21]: 3150 nM | GI50 [22]: 1710 nM | TGI [22]: 4980 nM | GI50 [23]: 1930 nM | TGI [23]: 3710 nM | GI50 [24]: 1690 nM | TGI [24]: 4150 nM | GI50 [25]: 1730 nM | GI50 [26]: 1280 nM | TGI [26]: 3540 nM | GI50 [27]: 1580 nM | TGI [27]: 4280 nM | GI50 [28]: 1360 nM | TGI [28]: 3010 nM | GI50 [29]: 2270 nM | GI50 [30]: 1380 nM | TGI [30]: 2770 nM | GI50 [31]: 1070 nM | TGI [31]: 2340 nM | GI50 [32]: 2010 nM | TGI [32]: 3750 nM | GI50 [33]: 1140 nM | TGI [33]: 3080 nM | GI50 [34]: 2060 nM | TGI [34]: 4360 nM | GI50 [35]: 1680 nM | TGI [35]: 3530 nM | GI50 [36]: 1400 nM | TGI [36]: 2850 nM | GI50 [37]: 1700 nM | TGI [37]: 3080 nM | GI50 [38]: 1710 nM | TGI [38]: 3600 nM | GI50 [39]: 240 nM | TGI [39]: 800 nM | GI50 [40]: 2030 nM | TGI [40]: 4420 nM | GI50 [41]: 880 nM | TGI [41]: 4100 nM | GI50 [42]: 1650 nM | TGI [42]: 2990 nM | GI50 [43]: 1520 nM | TGI [43]: 2840 nM | GI50 [44]: 1790 nM | TGI [44]: 3560 nM | GI50 [45]: 1460 nM | TGI [45]: 2860 nM | GI50 [46]: 1850 nM | TGI [46]: 3590 nM | GI50 [47]: 1520 nM | TGI [47]: 3310 nM | GI50 [48]: 1810 nM | TGI [48]: 3340 nM | GI50 [49]: 1770 nM | TGI [49]: 3850 nM | GI50 [50]: 1770 nM | TGI [50]: 3740 nM | GI50 [51]: 3680 nM | GI50 [52]: 2150 nM | TGI [52]: 4100 nM | GI50 [53]: 1530 nM | TGI [53]: 2930 nM | GI50 [54]: 1680 nM | TGI [54]: 3950 nM | GI50 [55]: 1680 nM | TGI [55]: 3370 nM | GI50 [56]: 1670 nM | TGI [56]: 3110 nM | GI50 [57]: 1700 nM | TGI [57]: 3530 nM
